Only a selection was taken, and hits are over-represented in it overall.
LANA-nucl inh = inhibitors of KSHV LANA binding to nucleosomes; FITC-LANA1-23 / chicken nucleosome fluorescence polarization; active compounds read low; 51,000 tested, 0.3% active; AID 720717; z-score (no concentration beside the values);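 active means both repeat wells score below -2 in polarization z-score versus plate sample wells, excluding overly bright wells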
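Material: Purified chicken nucleosomes with FITC-labelled LANA N-terminal peptide (1-23) | Reagent: 50 nM FITC-LANA1-23 probe | Medium: TEN-BT buffer, pH 7.5 | Times: 10–45 min incubation at room temperature | Detection: Fluorescence polarization | Replication: Duplicates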
Active calls of the source: *.

SMILES	LANA-nucl inh
CCN(CC)c1ccc(/C=C2\N=C(SC)SC2=O)cc1	-2.6*
O=C(Nc1cccc2nsnc12)c1ccc(Cl)cc1	-0.052
N#Cc1ccccc1CNCc1cccs1	-2.13*
NS(=O)(=O)c1ccc(NC(=O)C2CCCO2)cc1 (stereo not given)	-0.371
Cc1ccc(/C=N/NC(=O)c2ccc(CN3CCOCC3)cc2)cc1	-0.048
CC(C)C(=O)Nn1cnc2c(cnn2-c2ccccc2)c1=O	-1.15
CCOC(=O)N1CCN(S(=O)(=O)N2CCCC(C(=O)NCCC(C)C)C2)CC1 (stereo not given)	-0.252
CSC1=N/C(=C\c2ccccc2)C(=O)S1	-0.558
COC(=O)/C(C#N)=C/c1ccc(-c2ccccc2)o1	-4.09
O=C1CSC2(CCCC2)N1	1.38
CCSC1=N/C(=C\c2ccsc2)C(=O)S1	-0.66
CCCOC(=O)c1cc(-c2ccc(/C=C3\C(=O)NC(=O)C(C#N)=C3C)o2)ccc1Cl	-0.466
O=C(Cc1ccccc1)Nn1cnc2c(cnn2-c2ccccc2)c1=O	-0.797
O=C(Nc1ccc2c(c1)CCC2)C1CCCO1 (stereo not given)	-2.09*
c1ccc(OCc2nn3cnnc3s2)cc1	3.03
Cc1cccc(CSc2nnc(CCC(=O)O)c(=O)[nH]2)c1	-2.56
O=C(O)CCCn1c(C(F)(F)F)nc2ccccc21	0.301
CCC(=O)Nn1cnc2c(cnn2-c2ccccc2)c1=O	-2.23*
O=C1C(=Nc2ccc(F)cc2)c2ccccc2N1c1ccccc1	-0.451
Cc1oc(-c2ccc(C(=O)NCCN3CCCCC3)cc2)nc1COc1ccccc1	-1.21
O=c1[nH]c(O)c(/C=C/N=Nc2ccccc2)c(=O)[nH]1	-0.0075
O=C(O)c1ccccc1-c1ccccc1C(=O)O	1.32
C/C(=N\NC(=O)Cc1cc(=O)[nH][nH]1)c1cccs1	-0.665
CC1(C)C2CCC1(CS(=O)(=O)NCc1ccncc1)C(=O)C2 (stereo not given)	-1.43
COc1ccc(CNCc2cccs2)c(OC)c1OC	-2.53
SMILES	LANA-nucl inh
O=S(=O)(Cc1ccc(Cl)cc1)N1C=CC(C(F)(F)F)=NCC1	-0.383
O=C1/C(=C\O)CCc2occc21	0.0135
N#C/C(=C/c1ccc(-c2ccc(S(N)(=O)=O)cc2)o1)C(=O)Nc1cc(Cl)ccc1Cl	-5.68*
O=C(O)C1CC2C=CC1O2 (stereo not given)	-1.12
COc1ccc(-c2c(C)nn3c(C)cc(C)nc23)cc1OC	0.556
O=C(CSCc1ccccc1)Nc1cc(=O)[nH]c(=O)[nH]1	-0.529
Cc1cc(C)cc(C(=O)Nc2cc(C)c3c(=O)oc4ccccc4c3n2)c1	-0.346
COc1cccc(C(=O)Nc2nc3cc4c(cc3s2)OCO4)c1	-1.04
CC1CCN(S(=O)(=O)N(C)C)CC1	-1.32
CCn1cnc2c(=O)oc3ccc(S(=O)(=O)NCc4ccccc4)cc3c21	-0.643
Cc1nn(C)c2c(=O)c(=O)c2n(C)[nH]1	-3.57*
C=CCn1c(C)c(/C=C/C2=CCN(C)CC2)c2ccccc21	-10.3
Cc1cccc2c1[nH]c1nc(=S)[nH]nc12	0.406
COc1ccc(CNC(=O)c2ccc(CS(=O)c3ccc(OC)cc3)o2)cc1 (stereo not given)	-0.332
Cc1cc2c(c(=O)n1Cc1ccccc1)C(c1ccncc1)C(C#N)=C(N)O2 (stereo not given)	-0.508
CC1=C(C)C(=O)N(c2ccccn2)C1=O	0.478
CCOC(=O)c1ccc(-c2ccc(/C=C(\C#N)C(=O)NCc3cccs3)o2)cc1	0.511
OCCn1nnnc1NCc1ccc(Br)cc1	-0.236
CCOC(=O)c1ccccc1NC(=O)/C(C#N)=C/c1ccc(-c2ccc(Cl)cc2)o1	-4.28*
CCc1ccc(-c2nnn(CC#N)n2)cc1	1.58
O=C(O)c1ccccc1C1=Nc2ccc(O)cc2Oc2cc(O)ccc21	-6.08*
COc1cc2cc(C3CC(c4ccco4)=NN3C(C)=O)c(Cl)nc2cc1OC (stereo not given)	1.24
COc1cccc(C(=O)NCCc2cc3ccc(OC)cc3[nH]c2=O)c1	0.267
O=C1CSCC(=O)N1c1ccc(Cl)cc1	-0.767
N=C1C(c2nc3ccccc3s2)=C(O)CN1C1CCCC1	0.0755
SMILES	LANA-nucl inh
COC(=O)C(=NNc1cccc(Cl)c1)C(=O)OC	0.0955
COc1ccc(C(=O)N2CCN(C34CC5CC(CC(C5)C3)C4)CC2)cc1OC	0.68
CC1=CC(C)=N/C1=C/c1c(O)[nH]c(=O)[nH]c1=O	-7.64*
CCOC(=O)c1cc(-c2ccc(/C=C(\C#N)C(N)=C(C#N)C#N)o2)ccc1Cl	-4.52*
Cc1ccc(C(=O)N2CCCn3c2nc2ccccc23)cc1	-0.433
Cc1onc(-c2ccccc2)c1C(=O)c1ccc(F)cc1	-0.243
CCOC(=O)/C(C#N)=C\c1cc2ccc(OC)cc2[nH]c1=O	-4.54*
CC(C)(C)c1cc(CC(=O)O)cc(C(C)(C)C)c1O	-0.411
O=C1CSCC(=O)N1c1ccccn1	-0.144
N#C/C(=C\c1cn(CCC(N)=O)c2ccccc12)Sc1nc2ccccc2s1	0.154
Cc1ccc(-c2nc3ccc(N4CCCC4)cc3c(=O)[nH]2)cc1	0.793
CN1C(=O)S/C(=C\C=C\c2ccccc2)C1=O	0.289
Nc1nc(Sc2nc3cc(Cl)ccc3s2)n[nH]1	0.479
COc1ccc(Cn2ccc3nc(C)c(C(=O)NCc4ccccc4)cc3c2=O)cc1	-1.19
Cc1ccc(Cc2cnc(NC(=O)/C(C#N)=C\c3ccc(-c4ccc(C)cc4)o3)s2)cc1	0.954
O=C1c2cccc3c(N4CCCCC4)ccc(c23)C(=O)N1c1ccccn1	-6.18*
CCOc1ccc(C(=O)Nc2nc3cc4c(cc3s2)OCO4)cc1	-2.24*
Cc1[nH]c(=S)[nH]c(=O)c1Oc1ccc(=O)[nH]n1	-1.11
COc1cc(Br)cc2c1OC1(C)CC2NC(=O)N1 (stereo not given)	-1.71
Cc1cc(N2CCCC2)ccc1/C=C/C1=CCN(C)CC1	-4.13*
O=C(Cc1ccc(F)cc1)Nc1cc(=O)[nH]c(=O)[nH]1	-2.17*
Cc1cc2ncn(CCOc3ccccc3C)c2cc1C	-0.386
COC(=O)/C(C#N)=C/c1ccc(OC)cc1	0.116
CC1(c2ccc(Cl)cc2)NC(=O)CS1 (stereo not given)	-2.4*
N#CC(C#N)=C(N)/C(C#N)=C\c1ccc(-c2ccccc2)o1	-0.109
SMILES	LANA-nucl inh
Cc1cccc(C)c1NC(=O)CBr	-1.75
N#C/C(=C\c1ccc(-c2cccc(Cl)c2)o1)C(N)=O	-0.339
CN(C)C(=O)c1ccccc1-c1ccccc1C(=O)O	0.241
CC(C)CCNC(=O)C1CCCN(S(=O)(=O)N2CCC3(CC2)OCCO3)C1 (stereo not given)	-2.17*
COc1ccc(CNC(=O)c2c(O)nc3scc(C)n3c2=O)cc1	0.138
CCN1CCN(Cc2ccc(NC(=O)C3CCCN(S(=O)(=O)N4CCC5(CC4)OCCO5)C3)cc2)CC1 (stereo not given)	-0.954
CCC(=O)Nc1ccccc1C(=O)NCC1CCCO1 (stereo not given)	-0.124
O=C(Nc1ccc2c(c1)oc1ccccc12)C1CCCO1 (stereo not given)	-0.432
CCc1ccc(CNCc2cccs2)cc1	-0.748
CC(C)(O)c1cc(=N)sc2nc3ccccc3n12	0.272
Cc1c2cnn(CC(=O)NCCCN3CCOCC3)c(=O)c2c(C)n1Cc1ccccc1F	0.929
O=C(CCOc1ccccc1)Nc1nc2cc3c(cc2s1)OCO3	-1.08
O=C(Nc1cc(=O)[nH]c(=O)[nH]1)C(c1ccccc1)c1ccccc1	-0.921
CC(CO)(CO)N=Cc1c(O)[nH]c(=O)[nH]c1=O	0.418
O=C(c1c(F)cccc1Cl)N1CCN(Cc2ccc3c(c2)OCO3)CC1	-0.187
O=C(CCC1CCCC1)Nc1ccc2c(c1)OCO2	-1.04

Screening results (PubChem)
